Measured values reported in ChEMBL document CHEMBL3861959, “Synthesis and antiproliferative evaluation of novel 2-(4H-1,2,4-triazole-3-ylthio)acetamide derivatives as inducers of apoptosis in cancer cells” (Eur J Med Chem, 2016).

Tests used:
[1] = test system: Human immunodeficiency virus 1; assay: Antiviral activity against HIV1 3B infected in human MT4 cells assessed as protection against virus-induced cytopathic effect after 5 days MTT assay; assay type: functional, cell-based; conditions: Human immunodeficiency virus 1, 3B, MT4, 120 h
Method in brief: (§1)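 HIV-1 strain IIIB and HIV-2 strain ROD in MT-4 cells, MTT-based. Test compounds in serial five-fold dilutions, in triplicate wells run alongside mock-infected cells, with untreated infected and mock controls. MT-4 cells resuspended at 6 × 10^5 cells/mL. Absorbance read at 540 and 690 nm, median OD of three wells. EC50 is the 50% effective concentration.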

[2] = Antiviral activity against HIV2 ROD infected in human MT4 cells assessed as protection against virus-induced cytopathic effect after 5 days MTT assay; assay type: functional, cell-based, Human immunodeficiency virus type 2 (ISOLATE ROD); conditions: Human immunodeficiency virus 2, MT4, 120 h; method in brief: as §1
[3] = Cytotoxicity against human MOLT4 cells assessed as cell growth at 10^-5 M after 48 hrs by SRB assay relative to control; assay type: functional; conditions: MOLT-4, 48 h, read-out: Activity
Method in brief: (§2)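 NCI single-dose primary screen run under the US NCI protocol. Compounds tested at 10 µM across the 60-cell-line panel, with growth percent reported for each line.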

[4] = Cytotoxicity against human A549 cells assessed as cell growth at 10^-5 M after 48 hrs by SRB assay relative to control; assay type: functional; conditions: A549, 48 h, read-out: Activity; method in brief: as §2
[5] = Cytotoxicity against human NCI-H23 cells assessed as cell growth at 10^-5 M after 48 hrs by SRB assay relative to control; assay type: functional; conditions: NCI-H23, 48 h, read-out: Activity; method in brief: as §2
[6] = Cytotoxicity against human NCI-H460 cells assessed as cell growth at 10^-5 M after 48 hrs by SRB assay relative to control; assay type: functional; conditions: NCI-H460, 48 h, read-out: Activity; method in brief: as §2
[7] = Cytotoxicity against human NCI-H522 cells assessed as cell growth at 10^-5 M after 48 hrs by SRB assay relative to control; assay type: functional; conditions: NCI-H522, 48 h, read-out: Activity; method in brief: as §2
[8] = Cytotoxicity against human HCC2998 cells assessed as cell growth at 10^-5 M after 48 hrs by SRB assay relative to control; assay type: functional; conditions: HCC 2998, 48 h, read-out: Activity; method in brief: as §2
[9] = Cytotoxicity against human HCT15 cells assessed as cell growth at 10^-5 M after 48 hrs by SRB assay relative to control; assay type: functional; conditions: HCT-15, 48 h, read-out: Activity; method in brief: as §2
[10] = Cytotoxicity against human SW620 cells assessed as cell growth at 10^-5 M after 48 hrs by SRB assay relative to control; assay type: functional; conditions: SW-620, 48 h, read-out: Activity
Method in brief: (§3)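 Single-dose NCI 60-cell-line screen run under the US NCI protocol. Compounds tested at 10 µM. Read-out is growth percent for each cell line.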

[11] = Cytotoxicity against human SF268 cells assessed as cell growth at 10^-5 M after 48 hrs by SRB assay relative to control; assay type: functional; conditions: SF-268, 48 h, read-out: Activity; method in brief: as §2
[12] = Cytotoxicity against human SF295 cells assessed as cell growth at 10^-5 M after 48 hrs by SRB assay relative to control; assay type: functional; conditions: SF-295, 48 h, read-out: Activity; method in brief: as §2
[13] = Cytotoxicity against human SF539 cells assessed as cell growth at 10^-5 M after 48 hrs by SRB assay relative to control; assay type: functional; conditions: SF-539, 48 h, read-out: Activity; method in brief: as §3
[14] = Cytotoxicity against human SNB75 cells assessed as cell growth at 10^-5 M after 48 hrs by SRB assay relative to control; assay type: functional; conditions: SNB-75, 48 h, read-out: Activity; method in brief: as §3
[15] = Cytotoxicity against human U251 cells assessed as cell growth at 10^-5 M after 48 hrs by SRB assay relative to control; assay type: functional; conditions: U-251, 48 h, read-out: Activity; method in brief: as §3
[16] = Cytotoxicity against human M14 cells assessed as cell growth at 10^-5 M after 48 hrs by SRB assay relative to control; assay type: functional; conditions: M14, 48 h, read-out: Activity; method in brief: as §2
[17] = Cytotoxicity against human SK-MEL-2 cells assessed as cell growth at 10^-5 M after 48 hrs by SRB assay relative to control; assay type: functional; conditions: SK-MEL-2, 48 h, read-out: Activity; method in brief: as §3
[18] = Cytotoxicity against human UACC62 cells assessed as cell growth at 10^-5 M after 48 hrs by SRB assay relative to control; assay type: functional; conditions: UACC-62, 48 h, read-out: Activity; method in brief: as §3
[19] = Cytotoxicity against human OVCAR3 cells assessed as cell growth at 10^-5 M after 48 hrs by SRB assay relative to control; assay type: functional; conditions: OVCAR-3, 48 h, read-out: Activity; method in brief: as §2
[20] = Cytotoxicity against human OVCAR4 cells assessed as cell growth at 10^-5 M after 48 hrs by SRB assay relative to control; assay type: functional; conditions: OVCAR-4, 48 h, read-out: Activity; method in brief: as §2
[21] = Cytotoxicity against human OVCAR5 cells assessed as cell growth at 10^-5 M after 48 hrs by SRB assay relative to control; assay type: functional; conditions: OVCAR-5, 48 h, read-out: Activity; method in brief: as §2
[22] = Cytotoxicity against human OVCAR8 cells assessed as cell growth at 10^-5 M after 48 hrs by SRB assay relative to control; assay type: functional; conditions: OVCAR-8, 48 h, read-out: Activity; method in brief: as §2
[23] = Cytotoxicity against human SKOV3 cells assessed as cell growth at 10^-5 M after 48 hrs by SRB assay relative to control; assay type: functional; conditions: SK-OV-3, 48 h, read-out: Activity; method in brief: as §3
[24] = Cytotoxicity against human 786-0 cells assessed as cell growth at 10^-5 M after 48 hrs by SRB assay relative to control; assay type: functional; conditions: 786-0, 48 h, read-out: Activity; method in brief: as §2
[25] = Cytotoxicity against human ACHN cells assessed as cell growth at 10^-5 M after 48 hrs by SRB assay relative to control; assay type: functional; conditions: read-out: Activity; method in brief: as §2
[26] = Cytotoxicity against human Caki1 cells assessed as cell growth at 10^-5 M after 48 hrs by SRB assay relative to control; assay type: functional; conditions: CAKI-1, 48 h, read-out: Activity; method in brief: as §2
[27] = Cytotoxicity against human RXF393 cells assessed as cell growth at 10^-5 M after 48 hrs by SRB assay relative to control; assay type: functional; conditions: RXF 393, 48 h, read-out: Activity; method in brief: as §2
[28] = Cytotoxicity against human SN12C cells assessed as cell growth at 10^-5 M after 48 hrs by SRB assay relative to control; assay type: functional; conditions: read-out: Activity; method in brief: as §3
[29] = Cytotoxicity against human TK10 cells assessed as cell growth at 10^-5 M after 48 hrs by SRB assay relative to control; assay type: functional; conditions: TK-10, 48 h, read-out: Activity; method in brief: as §3
[30] = Cytotoxicity against human UO31 cells assessed as cell growth at 10^-5 M after 48 hrs by SRB assay relative to control; assay type: functional; conditions: UO-31, 48 h, read-out: Activity; method in brief: as §3
[31] = Cytotoxicity against human DU145 cells assessed as cell growth at 10^-5 M after 48 hrs by SRB assay relative to control; assay type: functional; conditions: DU-145, 48 h, read-out: Activity; method in brief: as §2

For `Cc1ccc(C(C)C)c(OCc2nnc(SCC(=O)Nc3ccc(Cl)cc3)n2Cc2ccccc2)c1`, the EC50 [1] was over 65.9 µg/mL, the EC50 [2] was over 65.9 µg/mL and the growth at 10 µM [3] was 73.7%. The growth at 10 µM [4] was 27.9%, the growth at 10 µM [5] was 80.6% and the growth at 10 µM [6] was 17.7%. For the same compound, the growth at 10 µM [7] was 90.4%, the growth at 10 µM [8] was 89.7% and the growth at 10 µM [9] was 76.7%. For the same compound, the growth at 10 µM [10] was 65.9%, the growth at 10 µM [11] was 88.6% and the growth at 10 µM [12] was 88.1%. It also gave a growth at 10 µM [13] of 85.4%, a growth at 10 µM [14] of 93.6% and a growth at 10 µM [15] of 40.9%. For the same compound, the growth at 10 µM [16] was 99%, the growth at 10 µM [17] was 108% and the growth at 10 µM [18] was 94%. For the same compound, the growth at 10 µM [19] was 63.9%, the growth at 10 µM [20] was 33.4% and the growth at 10 µM [21] was 93.2%. It also gave a growth at 10 µM [22] of 67.3%, a growth at 10 µM [23] of 109% and a growth at 10 µM [24] of 38.9%. It also gave a growth at 10 µM [25] of 41.6%, a growth at 10 µM [26] of 93.9% and a growth at 10 µM [27] of 101%. It also gave a growth at 10 µM [28] of 56.5%, a growth at 10 µM [29] of 71.9% and a growth at 10 µM [30] of 53.6%. It also gave a growth at 10 µM [31] of 90.5%.
Work on `Cc1ccc(C(C)C)c(OCc2nnc(SCC(=O)Nc3ccc(S(N)(=O)=O)cc3)n2Cc2ccccc2)c1` yielded an EC50 [1] of over 13 µg/mL, an EC50 [2] of over 13 µg/mL and a growth at 10 µM [3] of 45.2%. For the same compound, the growth at 10 µM [4] was 50.6%, the growth at 10 µM [5] was 63.8% and the growth at 10 µM [6] was 76.4%. For the same compound, the growth at 10 µM [7] was 75.3%, the growth at 10 µM [8] was 73.8% and the growth at 10 µM [9] was 64.2%. The growth at 10 µM [10] was 91.7%, the growth at 10 µM [11] was 74% and the growth at 10 µM [12] was 70.7%. The growth at 10 µM [13] was 89.5%, the growth at 10 µM [14] was 93.8% and the growth at 10 µM [15] was 64.6%. It also gave a growth at 10 µM [16] of 87.3%, a growth at 10 µM [17] of 80.9% and a growth at 10 µM [18] of 51.2%. It also gave a growth at 10 µM [19] of 74.7%, a growth at 10 µM [20] of 88.8% and a growth at 10 µM [21] of 99.4%. It also gave a growth at 10 µM [22] of 41.1%, a growth at 10 µM [23] of 109% and a growth at 10 µM [24] of 92.3%. The growth at 10 µM [25] was 76%, the growth at 10 µM [26] was 81.1% and the growth at 10 µM [27] was 70.6%. The growth at 10 µM [28] was 81.6%, the growth at 10 µM [29] was 94% and the growth at 10 µM [30] was 42.7%. For the same compound, the growth at 10 µM [31] was 82.3%.
Compound `CC(=O)Nc1ccc(OCc2nnc(SCC(=O)Nc3ccc(Br)cc3)n2Cc2ccccc2)cc1` has an EC50 [1] of over 3.99 µg/mL, an EC50 [2] of over 3.99 µg/mL and a growth at 10 µM [3] of 64.7%. The growth at 10 µM [4] was 78.5%, the growth at 10 µM [5] was 75.2% and the growth at 10 µM [6] was 74.3%. For the same compound, the growth at 10 µM [7] was 71.2%, the growth at 10 µM [8] was 85.6% and the growth at 10 µM [9] was 60.4%. For the same compound, the growth at 10 µM [10] was 59%, the growth at 10 µM [11] was 70.9% and the growth at 10 µM [12] was 80.2%. For the same compound, the growth at 10 µM [13] was 92.8%, the growth at 10 µM [14] was 103% and the growth at 10 µM [15] was 88.5%. For the same compound, the growth at 10 µM [16] was 43.5%, the growth at 10 µM [17] was 72.2% and the growth at 10 µM [18] was 32.5%. The growth at 10 µM [19] was 102%, the growth at 10 µM [20] was 101% and the growth at 10 µM [21] was 92%. For the same compound, the growth at 10 µM [22] was 84.8%, the growth at 10 µM [23] was 110% and the growth at 10 µM [24] was 91.1%. The growth at 10 µM [25] was 58.6%, the growth at 10 µM [26] was 72.5% and the growth at 10 µM [27] was 101%. It also gave a growth at 10 µM [28] of 85.7%, a growth at 10 µM [29] of 87.1% and a growth at 10 µM [30] of 52.8%. For the same compound, the growth at 10 µM [31] was 72.6%.
